Source: ChEMBL document CHEMBL2163270, “Design and in vitro activities of N-alkyl-N-[(8-R-2,2-dimethyl-2H-chromen-6-yl)methyl]heteroarylsulfonamides, novel, small-molecule hypoxia inducible factor-1 pathway inhibitors and anticancer agents” (J Med Chem, 2012)
In brackets after ≈: the same amount, converted by molar mass. Activity calls are given as the source filed them. The rule behind the calls is not given here.

Legend:
[1] = 1-Octanol-phosphate buffer distribution coefficient, log P of the compound at pH 7.4 by HPLC analysis; format: physicochemical
How it was run: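 Eluent methanol:water:triethylamine 70:30:0.1 at 2 mL/min, UV 254/280 nm. Calibrated with aniline, benzene, toluene and chlorobenzene plus two shake-flask-measured reference sulfonamides.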

[2] = target: Histone acetyltransferase p300 (Homo sapiens) (UniProt Q09472); test: Inhibition of P300 CH1 domain-mediated HIF1 transcriptional activity in human LN229-V6R cells assessed as reduction in luciferase activity incubated for 1 hr under normoxia followed by 24 hrs under hypoxia by reporter gene assay; format: cell-based
Histone acetyltransferase p300 (Homo sapiens), sequence (Q09472 whole entry, the tested form may be a part): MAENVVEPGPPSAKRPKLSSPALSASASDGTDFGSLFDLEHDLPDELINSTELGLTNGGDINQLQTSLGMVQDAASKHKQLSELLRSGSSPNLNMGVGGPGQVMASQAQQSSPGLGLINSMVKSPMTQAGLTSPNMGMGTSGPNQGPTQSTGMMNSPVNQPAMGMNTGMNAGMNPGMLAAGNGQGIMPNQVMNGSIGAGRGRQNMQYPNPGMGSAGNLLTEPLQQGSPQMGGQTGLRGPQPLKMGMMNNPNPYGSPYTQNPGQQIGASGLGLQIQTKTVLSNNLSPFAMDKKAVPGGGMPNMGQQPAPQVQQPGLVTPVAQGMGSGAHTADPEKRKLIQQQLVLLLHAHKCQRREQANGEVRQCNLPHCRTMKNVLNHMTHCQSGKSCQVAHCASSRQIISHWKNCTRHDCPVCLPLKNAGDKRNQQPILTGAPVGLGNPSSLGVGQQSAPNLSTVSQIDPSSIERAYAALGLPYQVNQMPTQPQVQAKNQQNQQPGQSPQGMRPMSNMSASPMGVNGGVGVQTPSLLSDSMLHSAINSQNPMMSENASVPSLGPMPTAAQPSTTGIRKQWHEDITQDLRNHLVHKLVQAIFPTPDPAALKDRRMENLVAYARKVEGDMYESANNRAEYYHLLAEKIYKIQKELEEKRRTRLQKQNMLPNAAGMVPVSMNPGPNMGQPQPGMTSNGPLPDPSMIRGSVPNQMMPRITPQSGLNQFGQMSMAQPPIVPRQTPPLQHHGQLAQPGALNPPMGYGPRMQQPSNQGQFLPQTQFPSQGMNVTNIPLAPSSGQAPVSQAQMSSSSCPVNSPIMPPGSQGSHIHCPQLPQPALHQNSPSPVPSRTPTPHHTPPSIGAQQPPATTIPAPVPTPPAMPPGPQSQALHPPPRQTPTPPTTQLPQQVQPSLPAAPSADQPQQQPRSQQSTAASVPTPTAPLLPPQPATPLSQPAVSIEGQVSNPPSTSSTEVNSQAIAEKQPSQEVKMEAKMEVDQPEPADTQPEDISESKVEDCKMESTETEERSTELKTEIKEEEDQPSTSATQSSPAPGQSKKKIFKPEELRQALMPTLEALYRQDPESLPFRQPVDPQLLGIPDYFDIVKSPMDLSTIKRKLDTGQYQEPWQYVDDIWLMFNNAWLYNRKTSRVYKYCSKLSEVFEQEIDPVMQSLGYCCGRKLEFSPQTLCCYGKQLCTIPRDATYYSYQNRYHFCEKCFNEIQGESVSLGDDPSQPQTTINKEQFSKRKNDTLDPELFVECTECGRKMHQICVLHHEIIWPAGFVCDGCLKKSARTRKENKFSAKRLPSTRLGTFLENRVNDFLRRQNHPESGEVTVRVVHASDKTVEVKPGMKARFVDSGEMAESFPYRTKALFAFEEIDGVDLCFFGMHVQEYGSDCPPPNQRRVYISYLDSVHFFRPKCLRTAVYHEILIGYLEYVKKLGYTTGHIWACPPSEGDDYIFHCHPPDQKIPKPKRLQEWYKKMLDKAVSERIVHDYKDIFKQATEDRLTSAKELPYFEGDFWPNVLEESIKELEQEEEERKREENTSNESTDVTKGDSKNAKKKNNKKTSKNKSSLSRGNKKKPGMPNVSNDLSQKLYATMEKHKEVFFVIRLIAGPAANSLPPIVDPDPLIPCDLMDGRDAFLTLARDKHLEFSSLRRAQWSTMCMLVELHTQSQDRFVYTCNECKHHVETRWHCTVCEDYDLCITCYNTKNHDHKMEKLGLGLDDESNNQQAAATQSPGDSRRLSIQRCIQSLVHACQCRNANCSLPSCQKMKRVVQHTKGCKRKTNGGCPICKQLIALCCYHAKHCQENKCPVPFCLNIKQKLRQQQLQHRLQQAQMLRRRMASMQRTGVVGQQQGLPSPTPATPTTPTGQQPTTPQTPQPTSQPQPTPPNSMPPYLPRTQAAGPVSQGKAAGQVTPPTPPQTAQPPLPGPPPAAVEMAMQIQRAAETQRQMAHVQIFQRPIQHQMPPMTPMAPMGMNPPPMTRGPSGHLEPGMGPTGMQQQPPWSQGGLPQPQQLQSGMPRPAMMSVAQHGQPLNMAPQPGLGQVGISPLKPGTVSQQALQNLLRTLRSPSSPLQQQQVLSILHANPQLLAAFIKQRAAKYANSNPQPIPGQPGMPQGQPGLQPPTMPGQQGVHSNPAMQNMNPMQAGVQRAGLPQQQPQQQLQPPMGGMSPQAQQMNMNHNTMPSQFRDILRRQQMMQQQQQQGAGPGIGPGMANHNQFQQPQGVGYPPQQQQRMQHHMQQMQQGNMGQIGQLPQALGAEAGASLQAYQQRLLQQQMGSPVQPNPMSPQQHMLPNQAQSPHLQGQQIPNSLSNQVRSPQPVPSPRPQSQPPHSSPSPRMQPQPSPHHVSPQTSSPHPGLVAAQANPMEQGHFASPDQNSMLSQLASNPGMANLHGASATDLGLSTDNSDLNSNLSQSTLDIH
How it was run: (§1)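 LN229-V6R cells carry a stably integrated hypoxia/HIF-inducible luciferase reporter. 3 × 10⁴ cells/well in DMEM with 10% serum, 24 h normoxia. Compound at 2.5, 5.0 or 10.0 μM in 1% DMSO, 1 h at 37 °C, then 24 h at 1% O2. Lysates mixed with luciferase substrate and read by luminometry, expressed as % of untreated control. Triplicates.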

[3] = target: Histone acetyltransferase p300 (Homo sapiens) (UniProt Q09472); test: Inhibition of P300 CH1 domain-mediated HIF1 transcriptional activity in human LN229-V6R cells assessed as remaining activity at 2.5 uM incubated for 1 hr under normoxia followed by 24 hrs under hypoxia by luciferase reporter gene assay; format: cell-based; how it was run: as §1
LN-229 = test: Inhibition of luciferase activity in human LN229-Lux cells at 2.5 to 10 uM incubated for 1 hr under normoxia followed by 24 hrs under hypoxia by reporter gene assay; format: functional, cell-based
[4] = Cytotoxicity against human LN229 cells transfected with V6R incubated for 1 hr under normoxic condition followed by 3 days under hypoxic condition by SRB assay; format: functional, cell-based; details: LN-229
How it was run: (§2)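 SRB growth assay: LN229-V6R, 2 × 10³ cells/well, attached 24 h under normoxia. Dosed at 3-100 μM in 1% DMSO, 1 h normoxia, then normoxia or hypoxia for 3 days. Cold 10% TCA fixation, 0.04% SRB stain, dye solubilized in 10 mM Tris pH 10, OD 564 nm. Quadruplicate or sextuplicate wells, two independent experiments; IC50 by curve fit.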

[5] = 1-Octanol-phosphate buffer distribution coefficient, log P of the compound at pH 7.4 after 15 mins by shake flask method; format: physicochemical
How it was run: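 Shake-flask partition per OECD 107: 1-octanol and 0.2 M phosphate buffer pH 7.4 mutually presaturated by 24 h stirring at room temperature. 1-2 mg compound dissolved in 2 mL buffer-saturated octanol plus 2 mL octanol-saturated buffer, run in duplicate. Aqueous layer quantified by HPLC at 254 nm against standard curves.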

[6] = Cytotoxicity against human LN229 cells transfected with V6R incubated for 3 days under normoxic condition by SRB assay; format: functional, cell-based; details: LN-229, 72 h; how it was run: as §2
[7] = Cytotoxicity against human HFF1 cells incubated for 1 hr under normoxic condition followed by 14 days under hypoxic condition by clonogenecity assay; format: cell-based; details: HFF-1
How it was run: (§3)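 Clonogenic assay in LN229 glioma or HFF-1 immortalized fibroblasts seeded at 200 or 1,000 cells/well and allowed to adhere 16 h under normoxia. Compound at 6.25-100 μM final, 1% DMSO. Plates held 1 h under normoxia, then 14 days at 21% or 1% O2. Colonies stained with 0.9% crystal violet and counted. IC50 from exponential/polynomial fit (R² ≥ 0.8).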

[8] = Cytotoxicity against human HFF1 cells incubated for 14 days under normoxic condition by clonogenecity assay; format: cell-based; details: HFF-1, 336 h; how it was run: as §3
[9] = Cytotoxicity against human LN229 cells transfected with V6R incubated for 1 hr under normoxic condition followed by 14 days under hypoxic condition by clonogenecity assay; format: functional, cell-based; details: LN-229
Liver = test: Half life in mouse liver homogenate by HPLC analysis at pH 7.4; format: ADME, tissue-based; details: in vitro
How it was run: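 Mouse liver homogenate in PBS pH 7.4 (1:2 w/v) incubated with 20 μM compound at 37 °C with shaking. Timed samples extracted with acetonitrile and analysed by C8 HPLC-PDA with 2 μM α-naphthoflavone internal standard, linear range 1-50 μM. Triplicates.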

[10] = Cytotoxicity against human LN229 cells transfected with V6R incubated for 14 days under normoxic condition by clonogenecity assay; format: functional, cell-based; details: LN-229, 336 h
[11] = target: Histone acetyltransferase p300 (Homo sapiens) (UniProt Q09472); test: Inhibition of P300 CH1 domain-mediated HIF1 transcriptional activity in human LN229-V6R cells assessed as reduction in luciferase activity at 10 uM incubated for 1 hr under normoxia followed by 24 hrs under hypoxia by reporter gene assay; format: cell-based; how it was run: as §1
[12] = target: Histone acetyltransferase p300 (Homo sapiens) (UniProt Q09472); test: Inhibition of P300 CH1 domain-mediated HIFalpha protein expression in human LN229-V6R cells incubated for 1 hr under normoxia followed by 24 hrs under hypoxia by Western blot analysis; format: cell-based
How it was run: (§4)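 LN229-V6R cells, 2 × 10⁵ per 35 mm dish, grown 24 h under normoxia. Compound at 3-100 μM in 1% DMSO, 1 h normoxia, then 24 h at 1% O2. Lysed in SDS loading buffer and resolved on a 4-12.5% gradient gel. Immunoblotted for HIF-1α (1:500) with β-actin (1:3,000), HRP secondaries, ECL detection. Repeated at least twice.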

[13] = Drug metabolism in mouse plasma after 24 hrs by HPLC analysis; format: ADME, cell-free; details: read-out: Drug metabolism
How it was run: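 Compound at 20 μM incubated in fresh mouse plasma at 37 °C with shaking for 24 h. Samples extracted with acetonitrile, dried and reconstituted. Quantified by C8 reverse-phase HPLC with photodiode-array detection, 2 μM α-naphthoflavone internal standard, standard curves 1-50 μM. Triplicates.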

[14] = Aqueous solubility of the compound at pH 5 after 90 mins by laser nephelometric analysis; format: physicochemical; details: aqueous medium
How it was run: (§5)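 DMSO stocks (30 mg/mL) serially diluted, then diluted into phosphate-buffered saline at pH 7.4, 5.0 or 3.0. Final drug concentrations were 1.5–300 μg/mL with 1% DMSO. Incubated 90 min at ambient temperature, and laser nephelometry located the onset of precipitation. An internal control was included.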

[15] = Aqueous solubility of the compound; format: physicochemical; details: aqueous medium
How it was run: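 Saturated suspension (1–2 mg in 2 mL distilled water) sonicated 30 min at room temperature, centrifuged 1,500 g, 20 °C, 5 min, then filtered through 0.2 μm PTFE. Filtrate quantified by HPLC-UV at 254 nm against standard curves. Three independent experiments, values averaged.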

[16] = Aqueous solubility of the compound at pH 3 after 90 mins by laser nephelometric analysis; format: physicochemical; details: aqueous medium; how it was run: as §5
[17] = target: Histone acetyltransferase p300 (Homo sapiens) (UniProt Q09472); test: Inhibition of P300 CH1 domain-mediated HIF1 transcriptional activity in human LN229-V6R cells assessed as reduction in luciferase activity at 2.5 to 10 uM incubated for 1 hr under normoxia followed by 24 hrs under hypoxia by reporter gene assay; format: cell-based
How it was run: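 LN229-V6R cells carrying a stably integrated hypoxia/HIF-inducible luciferase reporter were seeded at 3 × 10⁴/well in DMEM with 10% serum and grown 24 h under normoxia. Compound was added at 2.5, 5.0 or 10.0 μM in 1% DMSO. Cells were held 1 h at 37 °C, then 24 h under hypoxia (1% O₂). Luciferase was read in lysates as percent of untreated control, in triplicate.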

[18] = Aqueous solubility of the compound at pH 7.4 after 90 mins by laser nephelometric analysis; format: physicochemical; details: aqueous medium; how it was run: as §5
[19] = target: Histone acetyltransferase p300 (Homo sapiens) (UniProt Q09472); test: Inhibition of P300 CH1 domain-mediated HIFalpha protein expression in human LN229-V6R cells at 3 to 50 uM incubated for 1 hr under normoxia followed by 24 hrs under hypoxia by Western blot analysis; format: cell-based; how it was run: as §4
[20] = target: Histone acetyltransferase p300 (Homo sapiens) (UniProt Q09472); test: Inhibition of P300 CH1 domain-mediated HIFalpha protein expression in human LN229-V6R cells at 100 uM incubated for 1 hr under normoxia followed by 24 hrs under hypoxia by Western blot analysis; format: cell-based; how it was run: as §4

| Structure (SMILES) | logD [1] | inhibition [2] | Activity [3] | inhibition (LN-229) | t1/2 (Liver) | metabolised at 24 h [13] | also measured |
| --- | --- | --- | --- | --- | --- | --- | --- |
| CC(C)CN(Cc1ccc2c(c1)C=CC(C)(C)O2)S(=O)(=O)c1nccs1 | 4.4 | Dose-dependent effect | 78% | inactive | – | – | – |
| COc1cc(CN(C(C)C)S(=O)(=O)c2ccccn2)cc2c1OC(C)(C)C=C2 | – | Dose-dependent effect | 61% | inactive | 15 h | < 1% | IC50 [4]: 146 µM; logD at 0.25 h [5]: 1.3; IC50 [6]: 73 µM; IC50 [7]: > 100 µM; IC50 [8]: 55 µM; IC50 [9]: > 100 µM; IC50 [10]: 69 µM; inhibition [11]: > 60%; inhibition [12]: Dose-dependent effect |
| CC(C)CN(Cc1cc(O)c2c(c1)C=CC(C)(C)O2)S(=O)(=O)c1ccncc1 | 1.2 | Dose-dependent effect | 59% | inactive | – | < 1% | IC50 [4]: 113 µM; IC50 [6]: 92 µM; IC50 [7]: 40 µM; IC50 [8]: 22 µM; IC50 [9]: 30 µM; IC50 [10]: 23 µM; inhibition [11]: > 60%; inhibition [12]: Dose-dependent effect |
| CC(C)CN(Cc1ccc2c(c1)C=CC(C)(C)O2)S(=O)(=O)c1nccn1C | 3.1 | Dose-dependent effect | 74% | inactive | – | – | – |
| CC(C)CN(Cc1ccc2c(c1)C=CC(C)(C)O2)S(=O)(=O)c1ccncc1 | 3.6 | Dose-dependent effect | 63% | inactive | – | – | – |
| CC(C)CN(Cc1ccc2c(c1)C=CC(C)(C)O2)S(=O)(=O)c1ccccn1 | 4.1 | Dose-dependent effect | 85% | inactive | – | – | – |
| CC(C)CN(Cc1cc(O)c2c(c1)C=CC(C)(C)O2)S(=O)(=O)c1ccccn1 | 1.3 | Dose-dependent effect | 43% | inactive | 15 h | – | – |
| CC1(C)C=Cc2cc(CN(C3CCCC3)S(=O)(=O)c3ccccn3)ccc2O1 | 3.8 | Dose-dependent effect | 60% | inactive | – | – | – |
| COc1ccc(S(=O)(=O)N(Cc2ccc3c(c2)C=CC(C)(C)O3)c2ccccc2)cc1OC | 3.7 | – | 28% | inactive | 11 h | < 1% | solubility kinetic at 1.5 h [14]: < 15 µg/mL; solubility [15]: 9 nM (≈ 4.19 ng/mL); solubility kinetic at 1.5 h [16]: < 15 µg/mL; inhibition [17]: Active; solubility kinetic at 1.5 h [18]: < 15 µg/mL |
| CC1(C)C=Cc2cc(CN(C3CCC3)S(=O)(=O)c3ccccn3)ccc2O1 | 3 | Dose-dependent effect | 53% | inactive | – | – | – |
| CC(C)N(Cc1ccc2c(c1)C=CC(C)(C)O2)S(=O)(=O)c1ccccn1 | – | Dose-dependent effect | 55% | inactive | 20 h | < 1% | IC50 [4]: 126 µM; logD at 0.25 h [5]: 2; IC50 [6]: 100 µM; IC50 [7]: 93 µM; inhibition [19]: inactive; IC50 [8]: 62 µM; IC50 [9]: 134 µM; solubility kinetic at 1.5 h [14]: 16 µg/mL (≈ 43 µM); IC50 [10]: 82 µM; inhibition [11]: 60%; solubility kinetic at 1.5 h [16]: 17 µg/mL (≈ 45.6 µM); inhibition [20]: Active; solubility kinetic at 1.5 h [18]: < 15 µg/mL |
| CC1(C)C=Cc2cc(CN(CC3CC3)S(=O)(=O)c3ccccn3)ccc2O1 | 3.1 | Dose-dependent effect | 49% | inactive | 13 h | < 1% | – |
| CC1(C)C=Cc2cc(CN(C3CC3)S(=O)(=O)c3ccccn3)ccc2O1 | 3 | Dose-dependent effect | 71% | inactive | – | – | – |
| CO[C@H]1/C=C\C=C(/C)C(=O)NC2=CC(=O)C(NCCN(C)C)=C(C[C@@H](C)C[C@H](OC)[C@H](O)[C@@H](C)/C=C(\C)[C@@H]1OC(N)=O)C2=O (stereo in doubt) | – | – | – | Active | – | – | – |
